The text below walks through data of ChEMBL document CHEMBL5705899 (Biochem J, 2014).

Test [1] has as its target Serine/threonine-protein kinase mTOR (Homo sapiens) (UniProt P42345). The experiment in a line: Inhibition of mTOR in human U2OS cells expressing FLAG-tagged SGK3 assessed as reduction in 4EBP1 phosphorylation T37/T46 residues at 0.1 uM 1 hr by immunoblot analysis. The test is classed as cell-based. The procedure, abridged:
(§1)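 Doxycycline-induced FLAG-SGK3 U2OS Flp-In cells exposed to 0.1 μM mTOR inhibitor for 1 h. Clarified lysates immunoblotted for 4EBP1 phosphosites (Thr37/Thr46, Ser65), ECL film detection.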
On the technique in general: Immunoblotting shows a protein as a band on a membrane.

The target is the same in test [2]. The experiment in a line: Inhibition of mTOR in human U2OS cells expressing FLAG-tagged SGK3 assessed as reduction in 4EBP1 phosphorylation S65 residues at 0.1 uM 1 hr by immunoblot analysis. The test is classed as cell-based. In outline: as §1
The target in test [3] is Phosphatidylinositol 3-kinase catalytic subunit type 3 (Homo sapiens) (UniProt Q8NEB9). Kind of test: Inhibition of Vps34 in human U2OS cells expressing GFP-2xFYVEHrs assessed as reduction in PtdIns(3)P level in endosome at 0.5 uM incubated for 1 hr by Alexa Fluor 488 staining based fluorescence microscopic analysis relative to control. In outline:
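U2OS clone with low stable expression of lentiviral GFP–2×FYVEHrs; 1 h inhibitor exposure. Permeabilized by a freeze–thaw in liquid nitrogen, then fixed in 4% paraformaldehyde, stained with anti-GFP plus Alexa Fluor 488 secondary and DAPI. Ten random fields of 20–25 cells each; fluorescence per cell (field total/cell count) expressed relative to DMSO, mean±S.D.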

Test [4] deals with U2OS. The experiment in a line: Inhibition of PI3K in human U2OS cells expressing GFP-PHAkt1 assessed as reduction in IGF-stimulated PtdIns(3,4,5)P3/PtdIns(3,4)P2 level in endosome at 0.5 uM pre incubated for 1 hr followed by IGF stimulation and measured after 15 mins by Alexa Fluor 488 staining based fluorescence microscopic analysis. In kind it is subcellular. The following applies: time 1.25 hrs.

Test [5] concerns the target Phosphatidylinositol 3-kinase catalytic subunit type 3 (Homo sapiens) (UniProt Q8NEB9). The experiment in a line: Inhibition of Vps34 in human U2OS cells expressing C-terminal tagged-SGK3 assessed as reduction in SGK3 level in endosome at 0.5 uM incubated for 1 hr by Alexa Fluor 594 staining based fluorescence microscopic analysis. In kind it is subcellular.
Test [6] has as its system U2OS. The experiment in a line: Inhibition of PI3K in human U2OS cells expressing FLAG-tagged SGK3 assessed as reduction in SGK3 phosphorylation at T320 residues 0.5 uM after 1 hr by immunoblot analysis. In kind it is cell-based. In outline:
(§2)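 FLAG-SGK3 U2OS Flp-In cells (doxycycline-induced) treated for 1 h with class I PI3K inhibitor, 0.5 μM or a dose series as indicated. Lysed in phosphatase-inhibitor buffer, clarified at 16000 g for 10 min at 4°C, Bradford-normalized. Akt, PRAS40 and 4EBP1 phosphosites were read by immunoblot, and SGK3 sites on anti-FLAG immunoprecipitates, with ECL film detection.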

Test [7] deals with U2OS. The experiment in a line: Inhibition of PI3K in human U2OS cells expressing FLAG-tagged SGK3 assessed as reduction in SGK3 phosphorylation at S486 residues 0.5 uM after 1 hr by immunoblot analysis. In kind it is cell-based. In outline:
as §2

Test [8] deals with U2OS. Kind of test: Inhibition of PI3K in human U2OS cells expressing FLAG-tagged SGK3 assessed as reduction in AKT phosphorylation T308 residues at 0.5 uM 1 hr by immunoblot analysis. In kind it is cell-based. In outline: as §2
Test [9] deals with U2OS. The experiment in a line: Inhibition of PI3K in human U2OS cells expressing FLAG-tagged SGK3 assessed as reduction in AKT phosphorylation S473 residues at 0.5 uM 1 hr by immunoblot analysis. The test is classed as cell-based. The procedure, abridged: as §2
The subject of test [10] is U2OS. The experiment in a line: Inhibition of PI3K in human U2OS cells expressing FLAG-tagged SGK3 assessed as reduction in PRAS40 phosphorylation T246 residues at 0.5 uM 1 hr by immunoblot analysis. The test is classed as cell-based. The procedure, abridged: as §2
Test [11] concerns U2OS. Kind of test: Inhibition of PI3K in human U2OS cells expressing FLAG-tagged SGK3 assessed as reduction in 4EBP1 phosphorylation T37/T46 residues at 0.5 uM 1 hr by immunoblot analysis. The test is classed as cell-based. The procedure, abridged: as §2
Test [12] has as its system U2OS. The experiment in a line: Inhibition of PI3K in human U2OS cells expressing FLAG-tagged SGK3 assessed as reduction in 4EBP1 phosphorylation S65 residues at 0.5 uM 1 hr by immunoblot analysis. The test is classed as cell-based. The procedure, abridged: as §2
Test [13] relates to U2OS. Kind of test: Inhibition of PI3K in human U2OS cells expressing FLAG-tagged SGK3 assessed as reduction in SGK3 activity at 0.5 uM using cross peptide as substrate incubated for 1 to 2 mins in presence of [gamma-32P]-ATP by radioactive assay. In kind it is cell-based. Conditions: time 1-2 min.
Test [14] has as its system U2OS. Kind of test: Inhibition of PI3K in human U2OS cells expressing FLAG-tagged SGK3 assessed as reduction in SGK3 phosphorylation at T320 residues 0.5 uM after 1 to 2 mins by immunoblot analysis. The test is classed as cell-based. Conditions: time 1-2 min.
The subject of test [15] is U2OS. Kind of test: Inhibition of PI3K in human U2OS cells expressing FLAG-tagged SGK3 assessed as reduction in SGK3 phosphorylation at S486 residues 0.5 uM after 1 to 2 mins by immunoblot analysis. In kind it is cell-based. Conditions: time 1-2 min.
Test [16] concerns U2OS. Kind of test: Inhibition of PI3K in human U2OS cells expressing FLAG-tagged SGK3 assessed as reduction in NDRG1 phosphorylation at T346 residues at 0.5 uM 1 hr by immunoblot analysis. The test is classed as cell-based.
Test [17] deals with U2OS. The experiment in a line: Inhibition of PI3K in human U2OS cells expressing FLAG-tagged SGK3 assessed as reduction in AKT phosphorylation T308 residues at 0.01 to 0.5 uM 1 hr by immunoblot analysis. The test is classed as cell-based. The following applies: dose 0.01-0.5 µM. The procedure, abridged:
as §2

Test [18] concerns U2OS. Kind of test: Inhibition of PI3K in human U2OS cells expressing FLAG-tagged SGK3 assessed as reduction in AKT phosphorylation S473 residues at 0.01 to 0.5 uM 1 hr by immunoblot analysis. The test is classed as cell-based. Conditions: dose 0.01-0.5 µM. The procedure, abridged:
as §2

The subject of test [19] is U2OS. Kind of test: Inhibition of PI3K in human U2OS cells expressing FLAG-tagged SGK3 assessed as reduction in PRAS40 phosphorylation T246 residues at 0.01 to 0.5 uM 1 hr by immunoblot analysis. In kind it is cell-based. The following applies: dose 0.01-0.5 µM. The procedure, abridged: as §2
Test [20] has as its system U2OS. Kind of test: Inhibition of PI3K in human U2OS cells expressing FLAG-tagged SGK3 assessed as reduction in 4EBP1 phosphorylation T37/T46 residues at 0.01 to 0.5 uM 1 hr by immunoblot analysis. In kind it is cell-based. The following applies: dose 0.01-0.5 µM. In outline:
as §2

Test [21] deals with U2OS. Kind of test: Inhibition of PI3K in human U2OS cells expressing FLAG-tagged SGK3 assessed as reduction in 4EBP1 phosphorylation S65 residues at 0.01 to 0.5 uM 1 hr by immunoblot analysis. The test is classed as cell-based. Conditions: dose 0.01-0.5 µM. The procedure, abridged: as §2
The target in test [22] is T1, 3-phosphoinositide-dependent protein kinase 1 (Homo sapiens) (UniProt O15530).
T1 sequence (whole entry): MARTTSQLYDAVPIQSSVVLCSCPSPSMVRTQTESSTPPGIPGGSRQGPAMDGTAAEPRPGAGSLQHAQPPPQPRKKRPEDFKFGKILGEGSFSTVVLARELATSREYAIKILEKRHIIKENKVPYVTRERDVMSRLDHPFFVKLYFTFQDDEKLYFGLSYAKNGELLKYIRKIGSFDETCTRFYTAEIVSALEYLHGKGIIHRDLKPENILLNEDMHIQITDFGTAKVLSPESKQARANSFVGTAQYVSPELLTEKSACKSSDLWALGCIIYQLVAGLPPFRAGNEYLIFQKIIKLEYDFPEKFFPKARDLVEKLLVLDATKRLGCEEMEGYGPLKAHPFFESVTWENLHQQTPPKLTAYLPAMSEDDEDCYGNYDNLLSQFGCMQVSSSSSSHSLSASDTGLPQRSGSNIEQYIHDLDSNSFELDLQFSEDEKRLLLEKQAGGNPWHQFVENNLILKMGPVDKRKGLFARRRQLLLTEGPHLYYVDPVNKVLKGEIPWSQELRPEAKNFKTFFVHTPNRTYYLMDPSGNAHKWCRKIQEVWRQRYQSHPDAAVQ
Kind of test: Inhibition of PDK1 in human U2OS cells expressing FLAG-tagged SGK3 assessed as reduction in SGK3 phosphorylation at T320 residues at 1 uM after 1 hr by immunoblot analysis. In kind it is cell-based. In outline:
(§3)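 U2OS Flp-In cells with doxycycline-induced (0.01 mg/ml, 24 h) full-length SGK3 carrying a C-terminal FLAG tag; treated with 1 μM inhibitor for 1 h. Lysis, anti-FLAG immunoprecipitation, washes (high-salt lysis buffer, lysis buffer, 50 mM Tris pH 7.5/0.1 mM EGTA). IP kinase assay: 30 μM Crosstide, 0.1 mM [γ-32P]ATP, 10 mM Mg acetate, 30 min. Phosphosites then immunoblotted, ECL. Triplicate reactions.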

In test [23] the target is T1, 3-phosphoinositide-dependent protein kinase 1 (Homo sapiens). Kind of test: Inhibition of PDK1 in human U2OS cells expressing FLAG-tagged SGK3 assessed as reduction in SGK3 phosphorylation at S486 residues at 1 uM after 1 hr by immunoblot analysis. The test is classed as cell-based. The procedure, abridged: as §3
Test [24] shares this target. The experiment in a line: Inhibition of PDK1 in human U2OS cells expressing FLAG-tagged SGK3 assessed as reduction in SGK3 activity at 1 uM using cross peptide as substrate incubated for 30 mins in presence of [gamma-32P]-ATP by radioactive assay. The test is classed as cell-based. The procedure, abridged: as §3

Active and inactive are the calls of the source. No cut-off for these calls is given here.

Chain of Phosphatidylinositol 3-kinase catalytic subunit type 3 (Homo sapiens) (Q8NEB9 whole entry): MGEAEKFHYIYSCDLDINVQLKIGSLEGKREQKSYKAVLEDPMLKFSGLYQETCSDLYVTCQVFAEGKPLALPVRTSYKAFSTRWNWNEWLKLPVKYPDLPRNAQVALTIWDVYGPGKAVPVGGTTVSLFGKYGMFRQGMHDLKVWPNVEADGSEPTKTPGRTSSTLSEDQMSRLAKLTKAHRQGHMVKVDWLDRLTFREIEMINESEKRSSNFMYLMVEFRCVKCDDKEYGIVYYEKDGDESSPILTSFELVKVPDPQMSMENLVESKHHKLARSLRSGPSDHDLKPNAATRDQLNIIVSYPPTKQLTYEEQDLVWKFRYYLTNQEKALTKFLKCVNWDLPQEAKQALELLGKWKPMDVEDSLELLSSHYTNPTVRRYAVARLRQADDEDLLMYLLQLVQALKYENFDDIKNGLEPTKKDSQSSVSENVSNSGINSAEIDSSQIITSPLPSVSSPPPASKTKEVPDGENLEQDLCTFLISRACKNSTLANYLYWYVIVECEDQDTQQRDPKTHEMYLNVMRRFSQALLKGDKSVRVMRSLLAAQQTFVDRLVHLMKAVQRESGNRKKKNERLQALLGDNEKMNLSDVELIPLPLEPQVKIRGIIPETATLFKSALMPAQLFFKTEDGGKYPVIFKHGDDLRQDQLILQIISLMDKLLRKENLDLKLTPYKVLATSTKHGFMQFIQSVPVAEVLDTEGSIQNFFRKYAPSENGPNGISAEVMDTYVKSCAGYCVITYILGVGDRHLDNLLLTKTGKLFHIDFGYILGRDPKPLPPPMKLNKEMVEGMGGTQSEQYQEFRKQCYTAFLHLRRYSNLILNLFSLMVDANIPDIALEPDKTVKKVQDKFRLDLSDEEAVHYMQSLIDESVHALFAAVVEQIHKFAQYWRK

As to `COc1ccc(-c2ccc3c(N4CCOC[C@@H]4C)nc(N4CCOC[C@@H]4C)nc3n2)cc1CO`, the inhibition entry in test [1] and in test [2] was “Active” in each case.
As for `CS(=O)(=O)N1CCN(Cc2cc3nc(-c4cccc5[nH]ncc45)nc(N4CCOCC4)c3s2)CC1`, the inhibition result (in test [3]; in test [5]; in the test on U2OS [11]; in the test on U2OS [12]) was “inactive” throughout. For the same compound, the inhibition result in the test on U2OS [4], in the test with U2OS [6], with U2OS [7], in the test with U2OS [8], in the test with U2OS [9] and in the test on U2OS [10] was “Active” throughout. The inhibition result with U2OS [13], in the test on U2OS [14], in the test on U2OS [15] and with U2OS [16] was “Active” each time.
With `Nc1cc(C(F)(F)F)c(-c2cc(N3CCOCC3)nc(N3CCOCC3)n2)cn1`, the inhibition result with U2OS [17], in the test with U2OS [18] and in the test on U2OS [19] was “Active” in each case. In addition, the inhibition result with U2OS [20] and in the test on U2OS [21] was “inactive” in each case.
Regarding `CNc1nc(-c2ccc3c(N)n[nH]c3c2)cc(N2C[C@@H](C(=O)NC3CCCCC3)CC[C@H]2C)n1`, the inhibition entry in [22], in [23] and in [24] was “Active” in each case.
